The results in this text go back to ChEMBL document CHEMBL1155265, “Design, synthesis and in vitro antibacterial/antifungal evaluation of novel 1-ethyl-6-fluoro-1,4-dihydro-4-oxo-7(1-piperazinyl)quinoline-3-carboxylic acid derivatives” (2009).

Common to all, as to type: functional
The test system of one assay is Xanthomonas axonopodis. Kind of assay: Antibacterial activity against Xanthomonas axonopodis at 50 mg/L after 24 hrs by agar well diffusion method. Conditions: read-out: DIZ. Put shortly:
(§1)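 Bacteria plated as 0.8 mL of 24-h-old inoculum mixed into 60 mL sterile molten agar cooled to 45 °C, poured into three dishes. Wells bored with centres at least 24 mm apart. Test sample at 50 mg/L in DMSO added to wells. DMSO served as negative control and agricultural streptomycin sulfate as positive control. Read-out was inhibition zone diameter (mm).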
A general note: In agar diffusion tests the substance spreads into inoculated agar from a disc or well.

Another assay deals with Fusarium graminearum. The experiment in a line: Antifungal activity against Gibberella zeae at 200 mg/L by plate growth rate method. Conditions: read-out: GI. In outline: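 Plate growth rate method: compound dissolved in DMSO, mixed into sterile PDA at 45 °C to 200 mg/L, plates poured. A 5 mm mycelium agar disc placed centrally; incubated at 28 °C in the dark until the untreated control covered the plate. Colony diameters measured; growth inhibition computed by Abbott's formula. Each compound tested three times.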

In the next assay the test system is Rhizoctonia solani. The experiment in a line: Antifungal activity against Rhizoctonia solani at 200 mg/L by plate growth rate method. Particulars: read-out: GI. Put shortly:
(§2)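 Compound dissolved in DMSO and mixed into molten PDA at 45 °C at 200 mg/L, then plates allowed to set. A 5 mm mycelial agar disc was placed at the centre. Plates were incubated at 28 °C in the dark until the untreated control covered the plate. Colony diameters were measured and growth inhibition calculated by Abbott's formula. Each compound was tested three times.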

The subject of a further assay is Ralstonia solanacearum. The experiment in a line: Antibacterial activity against Ralstonia solanacearum at 50 mg/L after 24 hrs by agar well diffusion method. Conditions: read-out: DIZ.
A further assay concerns Xanthomonas oryzae. Kind of assay: Antibacterial activity against Xanthomonas oryzae at 50 mg/L after 24 hrs by agar well diffusion method. Particulars: read-out: DIZ.
Another assay deals with Bacillus subtilis. Kind of assay: Antibacterial activity against Bacillus subtilis at 50 mg/L after 24 hrs by agar well diffusion method. Particulars: read-out: DIZ. In outline:
as §1

Another assay relates to Erwinia. Kind of assay: Antibacterial activity against Erwinia aroideae at 50 mg/L after 24 hrs by agar well diffusion method. Particulars: read-out: DIZ. Put shortly: as §1
A further assay deals with Cytospora mali. The experiment in a line: Antifungal activity against Valsa mali at 200 mg/L by plate growth rate method. Conditions: read-out: GI. Put shortly: as §2

As to `CCn1cc(C(=O)O)c(=O)c2cc(F)c(N3CCN(C(=O)c4ccc(C)cc4)CC3)cc21`, the zone of inhibition at 50 µg/mL was determined as 13 mm in the assay on Xanthomonas axonopodis; 3.22 mm with Ralstonia solanacearum; 19.7 mm with Xanthomonas oryzae; 17.1 mm with Bacillus subtilis; 14.6 mm in the assay on Erwinia. In addition, the inhibition of growth at 200 µg/mL in the assay on Fusarium graminearum amounted to 28%; in the assay on Rhizoctonia solani, 36%; with Cytospora mali, 37%.

Consider `CCn1cc(C(=O)O)c(=O)c2cc(F)c(N3CCN(C(=O)/C=C/c4ccc(Cl)cc4Cl)CC3)cc21`, for which the zone of inhibition at 50 µg/mL in the assay with Xanthomonas axonopodis worked out at 5.91 mm; in the assay with Ralstonia solanacearum, 0 mm; in the assay with Xanthomonas oryzae, 4.44 mm; in the assay with Bacillus subtilis it was 2.08 mm; in the assay on Erwinia, 2.92 mm. In addition, the inhibition of growth at 200 µg/mL in the assay on Fusarium graminearum is 2%; with Rhizoctonia solani it was 0%; in the assay with Cytospora mali, 6%.

Turning to `CCn1cc(C(=O)O)c(=O)c2cc(F)c(N3CCN(C(=O)COc4ccc(Cl)cc4Cl)CC3)cc21`, the zone of inhibition at 50 µg/mL in the assay on Xanthomonas axonopodis was 8.16 mm; with Ralstonia solanacearum it was 0.5 mm; in the assay on Xanthomonas oryzae, 10 mm; with Bacillus subtilis it was 9.91 mm; in the assay on Erwinia it was 8.52 mm. Further, the inhibition of growth at 200 µg/mL in the assay on Fusarium graminearum is 5%; in the assay on Rhizoctonia solani, 72%; with Cytospora mali, 17%.

Regarding `CCn1cc(C(=O)O)c(=O)c2cc(F)c(N3CCN(C(=O)COc4ccccc4OC)CC3)cc21`, the zone of inhibition at 50 µg/mL in the assay on Xanthomonas axonopodis was 11 mm; in the assay on Ralstonia solanacearum, 4.97 mm; with Xanthomonas oryzae, 11.9 mm; with Bacillus subtilis, 17.7 mm; in the assay on Erwinia, 12.9 mm. Moreover, the inhibition of growth at 200 µg/mL in the assay with Fusarium graminearum was determined as 14%; in the assay with Rhizoctonia solani, 0%; with Cytospora mali, 7%.

Consider `CCn1cc(C(=O)O)c(=O)c2cc(F)c(N3CCN(C(=O)c4ccccc4Cl)CC3)cc21`, for which the zone of inhibition at 50 µg/mL in the assay with Xanthomonas axonopodis was determined as 14.2 mm; in the assay on Ralstonia solanacearum, 8.97 mm; in the assay with Xanthomonas oryzae it was 16.9 mm; with Bacillus subtilis, 19 mm; in the assay on Erwinia, 16 mm. The results for the inhibition of growth at 200 µg/mL in the assay on Fusarium graminearum, in the assay on Rhizoctonia solani and in the assay with Cytospora mali were 27%, 5% and 41%, respectively.

Take `CCn1cc(C(=O)O)c(=O)c2cc(F)c(N3CCN(C(=O)/C=C/c4ccc(OC)cc4)CC3)cc21`: the zone of inhibition at 50 µg/mL in the assay with Xanthomonas axonopodis amounted to 6.83 mm; in the assay on Ralstonia solanacearum, 0 mm; in the assay with Xanthomonas oryzae, 5.35 mm; in the assay on Bacillus subtilis it was 8.91 mm; in the assay with Erwinia it was 8.02 mm. The inhibition of growth at 200 µg/mL amounted to 1% in the assay with Fusarium graminearum, 94% with Rhizoctonia solani and 5% with Cytospora mali.
